Tests used:
Cytotoxicity = assay type: cell-based; settings: mouse, BV2 microglial cells
Procedure, shortened: (§1)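 Mouse BV2 microglia in DMEM with 10% FBS and 1% penicillin–streptomycin, 37 °C, 5% CO2. Seeded at 2 × 10^4 cells/well for 24 h, then exposed to test compound (0, 5, 10, 20, 40, 80 μM) for 24 h. MTT at 500 μg mL−1 for 3 h, formazan dissolved in DMSO, A570. Mean ± SD (n = 3); one-way ANOVA with Dunnett versus vehicle.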

TNF-α = TNF-α release; assay type: cell-based; settings: LPS-induced BV2 cells, pretreatment, concentration-dependent manner (Fig. 4 and 5)
IL-6 = IL-6 release; assay type: cell-based; settings: LPS-induced BV2 cells, pretreatment, concentration-dependent manner (Fig. 4 and 5)
MCP-1 = MCP-1 release; assay type: cell-based; settings: LPS-induced BV2 cells, pretreatment, concentration-dependent manner (Fig. 4 and 5)
NF-κB (p65) = test: Western blot of LPS-induced NF-κB; assay type: cell-based; settings: pretreated 1 hour with the highest safety dose, LPS for 1 hour (Fig. 6)
Procedure, shortened: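 BV2 cells (2 × 10^6 per 6 cm dish) got the highest non-cytotoxic test-compound concentration for 1 h, then LPS for 1 h. Lysates were centrifuged (4 °C, 12 000 rpm, 10 min), Bradford-quantified, 40 μg run on 10% SDS–PAGE and semi-dry blotted to nitrocellulose. P-p65, p65 (1:1000) and β-actin (1:2000) were detected by HRP anti-rabbit and ECL, then densitometry; one-way ANOVA/Bonferroni versus LPS.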

BV2 microglial cells = test: Cytotoxicity; assay type: cell-based; settings: 24 hours, MTT, mean ± SD (n = 3)
Procedure, shortened: as §1

[1] = test system: LPS-induced RAW264.7 cells; settings: cited from earlier work

| Molecule | viability at 24 h, 5 µM (Cytotoxicity) [%] | viability at 24 h, 10 µM (Cytotoxicity) [%] | viability at 24 h, 20 µM (Cytotoxicity) [%] | viability at 24 h, 40 µM (Cytotoxicity) [%] | viability at 24 h, 80 µM (Cytotoxicity) [%] | Effect on release of TNF-α (TNF-α) | Effect on release of IL-6 (IL-6) | Effect on release of MCP-1 (MCP-1) | Effect on LPS-induced NF-κB (p65) phosphorylation (P-p65-NF-κB/p65-NF-κB ratio) (NF-κB (p65)) | Percentage viability (%) (BV2 microglial cells; 5 μM) | Percentage viability (%) (BV2 microglial cells; 10 μM) | Percentage viability (%) (BV2 microglial cells; 20 μM) | Percentage viability (%) (BV2 microglial cells; 40 μM) | Percentage viability (%) (BV2 microglial cells; 80 μM) | Anti-inflammatory activity [1] |
| --- | --- | --- | --- | --- | --- | --- | --- | --- | --- | --- | --- | --- | --- | --- | --- |
| COc1ccc2c(c1O)CCc1cc(O)cc(OC)c1-2 [Compound 4, 9,10-dihydro-2,5-dimethoxy-1,7-phenanthrenediol] | 102 ± 3.53 | 99.3 ± 5.77 | 101 ± 2.3 | 95.3 ± 3.88 | 49.1 ± 24.6 |  |  |  |  |  |  |  |  |  |  |
| COC1=CC(=O)c2c(ccc3cc(OC)c(OC)c(OC)c23)C1=O [Compound 1, 2,5,6,7-tetramethoxy-1,4-phenanthrenequinone] | 101 ± 3.33 | 101.5 ± 0.67 | 105 ± 7.09 | 102 ± 8.6 | 73.7 ± 18.5 | significantly reduced | significantly reduced | significantly reduced |  |  |  |  |  |  |  |
| COc1cc(C(=O)O)ccc1O [Compound 11, vanillic acid] | 102.9 ± 0.86 | 99.7 ± 1.55 | 98.77 ± 0.86 | 94.8 ± 2.82 | 86.4 ± 4.09 |  |  |  |  |  |  |  |  |  |  |
| O=C(O)c1ccc(CO)cc1 [Compound 15, 4-hydroxymethyl benzoic acid] | 103 ± 1.97 | 105 ± 3.91 | 111 ± 2.26 | 108 ± 2.12 | 104 ± 3.05 |  |  |  |  |  |  |  |  |  |  |
| COc1cc(O)cc2c1-c1c(O)cccc1CC2 [Compound 7, hircinol] | 105 ± 4.37 | 108 ± 3.16 | 112 ± 2.51 | 111 ± 1.88 | 104 ± 9.12 |  |  |  |  |  |  |  |  |  |  |
| COc1cc2c(ccc3cc(OC)c(O)c(OC)c32)cc1O [Compound 8, 3,7-dihydroxy-2,4,6-trimethoxyphenanthrene] | 106.3 ± 0.36 | 100 ± 6.16 | 108.2 ± 0.53 | 113 ± 1.57 | 94.4 ± 21.2 |  |  |  |  |  |  |  |  |  |  |
| COc1cc2ccc3cccc(O)c3c2c(OC)c1O [Compound 9, bulbophyllanthrin] | 102 ± 2.99 | 101 ± 4.09 | 105 ± 3.47 | 105 ± 5.59 | 112 ± 5.8 |  |  |  |  |  |  |  |  |  |  |
| COC1=CC(=O)c2ccc3cc(OC)c(OC)c(OC)c3c2C1=O [Compound 3, 3,5,6,7-tetramethoxy-1,4-phenanthrenequinone] | 99.9 ± 1.96 | 95.6 ± 7.44 | 94.9 ± 3.76 | 88.8 ± 6.76 | 55.1 ± 26.4 | significantly reduced | significantly reduced | significantly reduced | significantly suppressed |  |  |  |  |  |  |
| COc1cc(O)c(Cc2ccc(O)cc2)c2c1-c1ccc(O)cc1CC2 [Compound 14, 1-(4-hydroxylbenzyl)-4-methoxy 9,10-dihydrophenanthrene 2,7-diol] | 108 ± 3.2 | 97.9 ± 8.91 | 91.9 ± 1.47 | 65.9 ± 4.08 | 26.7 ± 14.7 | significantly reduced | significantly reduced | significantly reduced |  |  |  |  |  |  |  |
| COc1cc(/C=C/C(=O)NCCc2ccc(O)cc2)ccc1O [Compound 17, N-trans-feruloyl tyramine] | 107 ± 6.44 | 97.3 ± 7.01 | 101 ± 8.73 | 101 ± 5.33 | 84.9 ± 5.53 |  |  |  |  |  |  |  |  |  |  |
| O=Cc1ccc(O)cc1 [Compound 5, p-hydroxybenzaldehyde] | 105 ± 1.81 | 104 ± 7.68 | 101 ± 7.37 | 101 ± 14.9 | 94.5 ± 21.6 |  |  |  |  |  |  |  |  |  |  |
| O=C(O)c1ccc(O)cc1 [Compound 10, p-hydroxybenzoic acid] | 101 ± 2.85 | 96.6 ± 1.58 | 104 ± 7.79 | 95.8 ± 4.1 | 85.1 ± 9.87 |  |  |  |  |  |  |  |  |  |  |
| coelonin [Compound 6] |  |  |  |  |  | significantly reduced | significantly reduced | significantly reduced |  | 106.33 ± 4.65 | 108.08 ± 5.54 | 105.55 ± 7.76 | 76.69 ± 2.86 | 44.78 ± 13.23 | anti-inflammatory activity |
